Data set [1] concerns the target Calcium/calmodulin-dependent protein kinase type 1G (Homo sapiens) (UniProt Q96NX5). Put plainly: Binding affinity to wild-type human partial length CAMK1G (M1 to A342 residues) expressed in bacterial expression system assessed as residual binding level at 1 uM by Kinomescan method relative to control.
Data set [2] deals with Tyrosine-protein kinase ABL1 (Homo sapiens), P00519 [H396P]. Briefly: Binding affinity to human non-phosphorylated ABL1 H396P mutant (S229 to K512 residues) expressed in mammalian expression system assessed as residual binding level at 1 uM by Kinomescan method relative to control. The procedure, abridged:
(§1)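 Kinome-wide single-concentration binding screen (KINOMEscan) at 1 μM against a panel of 468 purified kinases and mutants. Read-out is relative binding of each kinase compared with control. Selectivity across the panel was summarised as an S(10) score.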

Data set [3] concerns the target Maternal embryonic leucine zipper kinase (Homo sapiens) (UniProt Q14680). Put plainly: Binding affinity to wild-type human full length MELK (M1 to V651 residues) expressed in bacterial expression system assessed as residual binding level at 1 uM by Kinomescan method relative to control. The procedure, abridged: (§2)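 KINOMEscan competition binding against 468 purified kinases/mutants, test compound at 1 µM; residual binding relative to control.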

In data set [4] the target is Mitogen-activated protein kinase kinase kinase 10 (Homo sapiens) (UniProt Q02779). Briefly: Binding affinity to wild-type human partial length MLK2 (V52 to W380 residues) expressed in bacterial expression system assessed as residual binding level at 1 uM by Kinomescan method relative to control.
The target in data set [5] is Myotonin-protein kinase (Homo sapiens) (UniProt Q09013). Briefly: Binding affinity to wild-type human partial length DMPK (V47 to V415 residues) expressed in bacterial expression system assessed as residual binding level at 1 uM by Kinomescan method relative to control. In a few lines: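 Kinome-wide competition binding screen against a panel of 468 purified kinases/mutants, with the test compound at a single concentration of 1 μM. Read-out is the relative binding activity of each kinase in the presence of compound.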

Data set [6] addresses Serine/threonine-protein kinase 36 (Homo sapiens) (UniProt Q9NRP7). Put plainly: Binding affinity to wild-type human partial length STK36 (M1 to T271 residues) expressed in bacterial expression system assessed as residual binding level at 1 uM by Kinomescan method relative to control.
For data set [7], the target named is Serine/threonine-protein kinase B-raf (Homo sapiens) (UniProt P15056). Put plainly: Binding affinity to wild-type human partial length BRAF (S429 to E741 residues) expressed in mammalian expression system assessed as residual binding level at 1 uM by Kinomescan method relative to control. The procedure, abridged: (§3)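 Single-concentration KINOMEscan (DiscoverX) binding screen at 1 μM against a panel of 468 purified kinases and mutants. The read-out is binding relative to control.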

Data set [8] has as its target Serine/threonine-protein kinase MRCK gamma (Homo sapiens) (UniProt Q6DT37). Briefly: Binding affinity to wild-type human partial length DMPK2 (S46 to S408 residues) expressed in bacterial expression system assessed as residual binding level at 1 uM by Kinomescan method relative to control.
Data set [9] addresses T1, Platelet-derived growth factor receptor alpha (Homo sapiens, UniProt P16234). Briefly: Inhibition of PDGF-induced PDGFRalpha autophosphorylation at Y1018 residue in human NCI-H1703 cells after 2 hrs in presence of PDGF-AA by Western blot analysis. In kind it is cell-based. For orientation: In western blotting, separated proteins are transferred to a membrane and probed.

Data set [10] concerns the target T1, Platelet-derived growth factor receptor alpha. Put plainly: Inhibition of PDGF-induced PDGFRalpha autophosphorylation at Y754 residue in human NCI-H1703 cells after 2 hrs in presence of PDGF-AA by Western blot analysis. The data set is classed as cell-based.
Data set [11] has as its target Ribosomal protein S6 kinase alpha-1 (Homo sapiens) (UniProt Q15418). Put plainly: Binding affinity to wild-type human partial length C-terminal RSK1 kinase domain 2 (P360 to L681 residues) expressed in bacterial expression system assessed as residual binding level at 1 uM by Kinomescan method relative to control.
For data set [12], the target named is Serine/threonine-protein kinase NLK (Homo sapiens) (UniProt Q9UBE8). Briefly: Binding affinity to wild-type human full length NLK (M13 to E527 residues) expressed in bacterial expression system assessed as residual binding level at 1 uM by Kinomescan method relative to control. The procedure, abridged:
as §2

For data set [13], the target named is Epidermal growth factor receptor (Homo sapiens) (UniProt P00533). Put plainly: Binding affinity to wild-type human partial length EGFR (R669 to V1011 residues) expressed in bacterial expression system assessed as residual binding level at 1 uM by Kinomescan method relative to control.
Data set [14] has as its target Dual specificity mitogen-activated protein kinase kinase 1 (Homo sapiens) (UniProt Q02750). Put plainly: Binding affinity to wild-type human full length MEK1 (M1 to V393 residues) expressed in mammalian expression system assessed as residual binding level at 1 uM by Kinomescan method relative to control. In a few lines:
as §3

Data set [15] addresses Serine/threonine-protein kinase Nek11 (Homo sapiens) (UniProt Q8NG66). Put plainly: Binding affinity to wild-type human partial length NEK11 (M1 to E313 residues) expressed in mammalian expression system assessed as residual binding level at 1 uM by Kinomescan method relative to control.
The target of data set [16] is Muscle, skeletal receptor tyrosine-protein kinase (Homo sapiens) (UniProt O15146). Briefly: Binding affinity to wild-type human partial length MUSK (M553 to V869 residues) expressed in bacterial expression system assessed as residual binding level at 1 uM by Kinomescan method relative to control.
For data set [17], the target named is Tyrosine-protein kinase Lyn (Homo sapiens) (UniProt P07948). Put plainly: Binding affinity to wild-type human partial length LYN (C219 to Q511 residues) expressed in bacterial expression system assessed as residual binding level at 1 uM by Kinomescan method relative to control.
The target in data set [18] is Testis-specific serine/threonine-protein kinase 3 (Homo sapiens) (UniProt Q96PN8). Briefly: Binding affinity to wild-type human full length TSSK3 (M1 to T268 residues) expressed in mammalian expression system assessed as residual binding level at 1 uM by Kinomescan method relative to control. In a few lines:
as §3

Data set [19] deals with Receptor-type tyrosine-protein kinase FLT3 (Homo sapiens), P36888 [R834Q]. Put plainly: Binding affinity to human partial length FLT3 R834Q mutant (V592 to Y969 residues) expressed in mammalian expression system assessed as residual binding level at 1 uM by Kinomescan method relative to control. The procedure, abridged:
as §1

Data set [20] has as its target Leucine-rich repeat serine/threonine-protein kinase 2 (Homo sapiens) (UniProt Q5S007). Put plainly: Binding affinity to wild-type human partial length LRRK2 (H970 to E2527 residues) expressed in mammalian expression system assessed as residual binding level at 1 uM by Kinomescan method relative to control.
The target in data set [21] is Serine/threonine-protein kinase tousled-like 2 (Homo sapiens) (UniProt Q86UE8). Briefly: Binding affinity to wild-type human partial length TLK2 (E424 to N749 residues) expressed in bacterial expression system assessed as residual binding level at 1 uM by Kinomescan method relative to control.
A further data set relates to Mus musculus. Put plainly: Toxicity in NOD-SCID mouse engrafted with human EOL-1 cells assessed as change in body weight at 30 mg/kg/day, ip administered 3 weeks post cell inoculation. The data set is classed as organism-based. Particulars: in vivo, 504 h.

T1 sequence (P16234 whole entry): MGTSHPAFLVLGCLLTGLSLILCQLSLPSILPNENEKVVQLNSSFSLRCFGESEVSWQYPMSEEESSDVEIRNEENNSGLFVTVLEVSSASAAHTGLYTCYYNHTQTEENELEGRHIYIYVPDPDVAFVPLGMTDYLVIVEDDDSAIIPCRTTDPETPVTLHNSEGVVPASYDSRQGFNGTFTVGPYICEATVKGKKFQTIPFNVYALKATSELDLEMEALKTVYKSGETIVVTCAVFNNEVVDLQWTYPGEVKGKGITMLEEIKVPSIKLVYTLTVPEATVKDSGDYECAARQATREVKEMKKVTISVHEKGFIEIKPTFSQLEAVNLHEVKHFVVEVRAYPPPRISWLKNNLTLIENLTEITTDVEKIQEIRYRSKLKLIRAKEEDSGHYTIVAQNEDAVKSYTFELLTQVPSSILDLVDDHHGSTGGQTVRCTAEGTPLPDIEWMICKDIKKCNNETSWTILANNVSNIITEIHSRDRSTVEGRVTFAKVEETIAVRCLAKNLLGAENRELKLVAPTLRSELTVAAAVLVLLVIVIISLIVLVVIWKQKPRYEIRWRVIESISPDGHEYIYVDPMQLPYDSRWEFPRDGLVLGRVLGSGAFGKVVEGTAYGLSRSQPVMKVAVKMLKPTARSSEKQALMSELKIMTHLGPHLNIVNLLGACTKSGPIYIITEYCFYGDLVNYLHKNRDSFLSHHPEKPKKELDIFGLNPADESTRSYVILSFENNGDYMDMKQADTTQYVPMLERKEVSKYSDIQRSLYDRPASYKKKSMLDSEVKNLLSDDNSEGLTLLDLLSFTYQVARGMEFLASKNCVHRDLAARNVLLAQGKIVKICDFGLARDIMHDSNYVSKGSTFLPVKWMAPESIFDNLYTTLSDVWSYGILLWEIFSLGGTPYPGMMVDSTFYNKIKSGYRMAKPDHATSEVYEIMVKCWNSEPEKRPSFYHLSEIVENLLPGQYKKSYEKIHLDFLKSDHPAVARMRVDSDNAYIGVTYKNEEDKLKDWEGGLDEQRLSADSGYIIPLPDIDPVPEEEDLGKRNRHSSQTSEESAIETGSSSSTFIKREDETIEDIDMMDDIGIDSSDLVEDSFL
Leucine-rich repeat serine/threonine-protein kinase 2 (Homo sapiens), sequence (Q5S007 whole entry, the tested form may be a part): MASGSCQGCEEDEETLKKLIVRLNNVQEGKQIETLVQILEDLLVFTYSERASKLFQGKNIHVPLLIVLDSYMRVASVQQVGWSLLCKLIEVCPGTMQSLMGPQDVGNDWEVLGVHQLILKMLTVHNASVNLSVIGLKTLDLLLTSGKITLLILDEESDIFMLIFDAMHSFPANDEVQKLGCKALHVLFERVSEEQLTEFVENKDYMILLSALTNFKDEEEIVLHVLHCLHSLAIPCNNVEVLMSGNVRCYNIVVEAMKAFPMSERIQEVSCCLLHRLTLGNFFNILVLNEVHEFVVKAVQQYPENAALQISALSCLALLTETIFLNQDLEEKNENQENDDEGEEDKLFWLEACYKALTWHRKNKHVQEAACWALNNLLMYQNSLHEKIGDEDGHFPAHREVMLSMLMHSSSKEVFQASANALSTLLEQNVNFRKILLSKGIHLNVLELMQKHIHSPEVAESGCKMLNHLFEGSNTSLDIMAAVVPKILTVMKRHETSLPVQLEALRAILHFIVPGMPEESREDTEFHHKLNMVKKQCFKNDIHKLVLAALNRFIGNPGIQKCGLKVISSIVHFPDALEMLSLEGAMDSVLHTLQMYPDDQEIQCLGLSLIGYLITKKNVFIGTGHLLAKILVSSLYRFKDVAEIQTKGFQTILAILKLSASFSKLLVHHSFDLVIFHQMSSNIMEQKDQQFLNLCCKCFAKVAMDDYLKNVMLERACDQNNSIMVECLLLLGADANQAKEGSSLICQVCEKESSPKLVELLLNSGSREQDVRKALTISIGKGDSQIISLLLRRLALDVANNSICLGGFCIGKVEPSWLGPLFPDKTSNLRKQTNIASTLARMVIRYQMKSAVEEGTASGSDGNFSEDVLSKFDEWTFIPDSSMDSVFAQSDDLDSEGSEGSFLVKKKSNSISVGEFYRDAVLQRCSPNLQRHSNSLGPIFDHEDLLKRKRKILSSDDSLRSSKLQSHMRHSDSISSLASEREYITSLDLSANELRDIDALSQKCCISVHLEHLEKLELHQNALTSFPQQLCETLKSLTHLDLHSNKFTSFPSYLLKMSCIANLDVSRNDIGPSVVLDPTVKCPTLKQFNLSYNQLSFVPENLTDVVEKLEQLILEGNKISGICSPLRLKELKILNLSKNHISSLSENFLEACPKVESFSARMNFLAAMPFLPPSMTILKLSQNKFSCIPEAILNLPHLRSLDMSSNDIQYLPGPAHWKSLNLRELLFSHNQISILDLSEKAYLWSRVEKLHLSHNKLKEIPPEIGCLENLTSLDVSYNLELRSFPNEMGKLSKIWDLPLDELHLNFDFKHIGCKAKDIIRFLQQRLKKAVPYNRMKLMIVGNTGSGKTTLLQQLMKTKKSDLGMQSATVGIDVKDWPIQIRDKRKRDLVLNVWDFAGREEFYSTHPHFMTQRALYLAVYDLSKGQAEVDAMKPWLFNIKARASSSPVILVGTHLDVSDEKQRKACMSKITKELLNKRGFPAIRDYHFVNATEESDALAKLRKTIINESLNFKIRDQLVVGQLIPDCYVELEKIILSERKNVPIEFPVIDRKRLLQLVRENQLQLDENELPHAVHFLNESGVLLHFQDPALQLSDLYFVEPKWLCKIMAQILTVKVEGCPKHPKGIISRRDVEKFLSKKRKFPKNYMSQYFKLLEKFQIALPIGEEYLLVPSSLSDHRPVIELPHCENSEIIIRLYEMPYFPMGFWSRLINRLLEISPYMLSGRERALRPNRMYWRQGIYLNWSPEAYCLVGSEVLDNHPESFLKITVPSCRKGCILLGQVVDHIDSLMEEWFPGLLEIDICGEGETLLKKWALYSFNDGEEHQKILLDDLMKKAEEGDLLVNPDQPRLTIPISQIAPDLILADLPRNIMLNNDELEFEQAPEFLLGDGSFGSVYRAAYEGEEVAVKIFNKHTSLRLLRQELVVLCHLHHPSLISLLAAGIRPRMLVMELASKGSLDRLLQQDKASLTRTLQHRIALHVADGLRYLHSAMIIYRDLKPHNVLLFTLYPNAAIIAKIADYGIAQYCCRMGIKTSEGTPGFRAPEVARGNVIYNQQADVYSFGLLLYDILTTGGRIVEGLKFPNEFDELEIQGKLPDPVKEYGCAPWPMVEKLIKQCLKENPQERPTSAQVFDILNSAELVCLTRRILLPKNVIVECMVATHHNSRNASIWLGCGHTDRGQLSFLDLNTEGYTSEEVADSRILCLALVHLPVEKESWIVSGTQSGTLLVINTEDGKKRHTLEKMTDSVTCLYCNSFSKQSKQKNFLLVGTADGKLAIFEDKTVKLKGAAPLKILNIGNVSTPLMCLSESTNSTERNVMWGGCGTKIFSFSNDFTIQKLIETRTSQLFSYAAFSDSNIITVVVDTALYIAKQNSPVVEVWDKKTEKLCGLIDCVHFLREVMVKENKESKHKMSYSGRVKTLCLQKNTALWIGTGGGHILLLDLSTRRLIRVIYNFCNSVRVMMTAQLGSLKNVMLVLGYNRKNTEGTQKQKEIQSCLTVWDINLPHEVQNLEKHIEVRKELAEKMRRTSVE
Mitogen-activated protein kinase kinase kinase 10 (Homo sapiens), sequence (Q02779 whole entry, looked up, the tested form may be a part): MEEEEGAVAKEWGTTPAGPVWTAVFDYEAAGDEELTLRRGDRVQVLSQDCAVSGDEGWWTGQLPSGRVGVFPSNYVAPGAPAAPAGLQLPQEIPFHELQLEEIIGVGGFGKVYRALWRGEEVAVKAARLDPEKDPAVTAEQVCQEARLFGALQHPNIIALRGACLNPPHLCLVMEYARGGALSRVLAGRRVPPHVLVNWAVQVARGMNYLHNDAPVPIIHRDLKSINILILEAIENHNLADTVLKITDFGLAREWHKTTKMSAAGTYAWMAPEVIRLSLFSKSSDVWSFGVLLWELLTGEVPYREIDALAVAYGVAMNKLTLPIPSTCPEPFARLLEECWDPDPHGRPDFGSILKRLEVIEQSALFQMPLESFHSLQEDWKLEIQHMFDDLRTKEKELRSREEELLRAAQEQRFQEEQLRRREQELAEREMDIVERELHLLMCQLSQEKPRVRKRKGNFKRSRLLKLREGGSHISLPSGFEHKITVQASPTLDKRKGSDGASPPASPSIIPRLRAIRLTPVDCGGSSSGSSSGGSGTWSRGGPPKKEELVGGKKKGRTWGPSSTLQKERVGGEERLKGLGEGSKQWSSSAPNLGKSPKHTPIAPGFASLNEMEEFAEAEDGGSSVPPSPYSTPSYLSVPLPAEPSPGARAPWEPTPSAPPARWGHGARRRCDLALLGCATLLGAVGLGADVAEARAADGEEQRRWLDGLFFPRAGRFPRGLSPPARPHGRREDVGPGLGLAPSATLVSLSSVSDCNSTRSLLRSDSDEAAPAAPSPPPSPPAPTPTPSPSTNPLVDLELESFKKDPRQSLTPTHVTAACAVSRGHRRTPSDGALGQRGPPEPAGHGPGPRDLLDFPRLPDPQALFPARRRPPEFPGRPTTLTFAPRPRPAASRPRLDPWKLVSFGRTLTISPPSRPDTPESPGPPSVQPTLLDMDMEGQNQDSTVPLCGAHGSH
Testis-specific serine/threonine-protein kinase 3 (Homo sapiens), sequence (Q96PN8 whole entry, the tested form may be a part): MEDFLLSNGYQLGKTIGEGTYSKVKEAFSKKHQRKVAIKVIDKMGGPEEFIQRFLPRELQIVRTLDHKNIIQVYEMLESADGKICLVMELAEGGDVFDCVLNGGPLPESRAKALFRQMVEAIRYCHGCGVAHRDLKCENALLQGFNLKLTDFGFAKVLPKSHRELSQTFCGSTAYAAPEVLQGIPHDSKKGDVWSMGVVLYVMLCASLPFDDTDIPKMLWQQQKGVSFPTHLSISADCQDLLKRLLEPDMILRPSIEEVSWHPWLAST

`Cc1ccc(NC(=O)c2ccc(CN(CCN(C)C)C(=O)c3cccnc3)cc2)cc1Nc1nccc(-c2cccnc2)n1`: the Activity in data set [1] was 100%; in data set [2] it was 69%; in data set [3], 84%; in data set [4], 96%; in data set [5], 89%; in data set [6], 97%. Besides, the Activity in data set [7] was determined as 88%; in data set [8] it was 100%; in data set [11], 100%; in data set [12] it was 82%; in data set [13], 73%; in data set [14] it was 97%. Further, the Activity in data set [15] was 100%; in data set [16], 100%; in data set [17] it was 97%; in data set [18], 100%; in data set [19], 90%; in data set [20], 100%. Also, the results for the Activity (in data set [21]; with Mus musculus) were 95% and “Non-Toxic”, respectively. Also, the inhibition result in data set [9] and in data set [10] was “Dose-dependent effect” throughout.

For the origin of these results see ChEMBL document CHEMBL4229344 (Eur J Med Chem, 2018).
